Measurements reported in ChEMBL document CHEMBL3407499, “Synthesis, QSAR and anticandidal evaluation of 1,2,3-triazoles derived from naturally bioactive scaffolds” (Eur J Med Chem, 2015).
In brackets after ≈: the same amount, converted by molar mass.

Key:
Candida albicans [1] = assay: microbe, parasite or virus in culture; assay type: functional; conditions: ATCC 90028, 48 h
Candida tropicalis [2] = assay: Fungicidal activity against Candida tropicalis ATCC 750 incubated at 37 degC for 48 hrs by broth dilution method; assay type: functional; conditions: ATCC 750, 48 h
Candida tropicalis [3] = assay: Anticandidal activity against Candida tropicalis ATCC 750 incubated at 37 degC for 24 hrs by broth dilution method; assay type: functional, organism-based; conditions: ATCC 750, 24 h
Candida albicans [4] = assay: microbe, parasite or virus in culture; assay type: functional, organism-based; conditions: ATCC 90028, 24 h
Nakaseomyces glabratus [5] = assay: microbe, parasite or virus in culture; assay type: functional, organism-based; conditions: ATCC 90030, 24 h
Nakaseomyces glabratus [6] = assay: microbe, parasite or virus in culture; assay type: functional; conditions: ATCC 90030, 48 h
Vero [7] = assay: Cytotoxicity against African green monkey Vero cells assessed as reduction in cell viability up to 10 ug/ml after 48 hrs by neutral red assay; assay type: cell-based; conditions: chlorocebus sabaeus
Candida albicans [8] = assay: Anticandidal activity against Candida albicans ATCC 90028 incubated at 37 degC for 24 hrs in presence of fluconazole by broth micro dilution method; assay type: functional; conditions: ATCC 90028, 24 h
[9] = Toxicity in human RBC assessed as induction of hemolysis at 500 ug/ml incubated for 1 hr by spectrophotometry; assay type: cell-based, Erythrocyte; conditions: red blood cells (RBC), read-out: Activity
Procedure, shortened: (§1)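 Human erythrocyte suspension in PBS, 100 µL added in triplicate to 100 µL compound dilution series in the same buffer, 1 h at 37 °C. Tubes centrifuged 10 min at 2000 rpm and 20 °C, and supernatant A450 measured. Percent hemolysis taken relative to buffer (0%) and 1% Triton X-100 (100%).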

Candida tropicalis [10] = assay: Anticandidal activity against Candida tropicalis ATCC 750 assessed as fractional inhibitory concentration incubated at 37 degC for 24 hrs in presence of fluconazole by broth micro dilution method; assay type: functional
Nakaseomyces glabratus [11] = assay: Anticandidal activity against Candida glabrata ATCC 90030 incubated at 37 degC for 24 hrs in presence of fluconazole by broth micro dilution method; assay type: functional; conditions: ATCC 90030, 24 h
[12] = Toxicity in human RBC assessed as induction of hemolysis at anticandidal IC50 level incubated for 1 hr by spectrophotometry; assay type: cell-based, Erythrocyte; conditions: red blood cells (RBC), read-out: Activity
Procedure, shortened: as §1

Candida tropicalis [13] = assay: Anticandidal activity against Candida tropicalis ATCC 750 incubated at 37 degC for 24 hrs in presence of fluconazole by broth micro dilution method; assay type: functional; conditions: ATCC 750, 24 h
Candida albicans [14] = assay: Anticandidal activity against Candida albicans ATCC 90028 assessed as fractional inhibitory concentration incubated at 37 degC for 24 hrs in presence of fluconazole by broth micro dilution method; assay type: functional
Nakaseomyces glabratus [15] = assay: Anticandidal activity against Candida glabrata ATCC 90030 assessed as fractional inhibitory concentration incubated at 37 degC for 24 hrs in presence of fluconazole by broth micro dilution method; assay type: functional
Vero [16] = assay: Cytotoxicity against African green monkey Vero cells assessed as reduction in cell viability after 48 hrs by neutral red assay; assay type: cell-based; conditions: chlorocebus sabaeus
Procedure, shortened: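 Vero (monkey kidney fibroblast) cells seeded at 25,000 cells/well, grown 24 h, then exposed to a range of compound concentrations for 48 h. Viable cells quantified by Neutral Red uptake. IC50 read from dose-response curves. Doxorubicin served as positive cytotoxic control.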

SMILES | MFC (Candida albicans [1]) [µg/mL] | MFC (Candida tropicalis [2]) [µg/mL] | IC50 (Candida tropicalis [3]) [µg/mL] | IC50 (Candida albicans [4]) [µg/mL] | IC50 (Nakaseomyces glabratus [5]) [µg/mL] | MFC (Nakaseomyces glabratus [6]) [µg/mL] | Activity (Vero [7]) | MIC (Candida albicans [8]) [µg/mL] | MIC (Candida tropicalis [3]) [µg/mL] | hemolysis at 1 h, 500 ug/ml [9] [%] | fractional inhibitory concentration index (FICI) (Candida tropicalis [10]) | MIC (Candida albicans [4]) [µg/mL] | MIC (Nakaseomyces glabratus [11]) [µg/mL] | hemolysis at 1 h [12] [%] | MIC (Candida tropicalis [13]) [µg/mL] | MIC (Nakaseomyces glabratus [5]) [µg/mL] | fractional inhibitory concentration index (FICI) (Candida albicans [14]) | fractional inhibitory concentration index (FICI) (Nakaseomyces glabratus [15]) | IC50 (Vero [16]) [µg/mL]
CC(C)c1ccc(COCc2cn(Cc3ccccc3)nn2)cc1 | > 1000 | > 1000 | 169 (≈ 527 µM) | 324 (≈ 1010 µM) | 316 (≈ 984 µM) | > 1000 | Non-toxic | – | – | – | – | – | – | – | – | – | – | – | –
c1ccc(Cn2cc(COc3cccc4cccnc34)nn2)cc1 | 62.5 (≈ 198 µM) | 62.5 (≈ 198 µM) | 3.6 (≈ 11.4 µM) | 0.044 (≈ 0.139 µM) | 12 (≈ 38 µM) | 125 (≈ 395 µM) | Non-toxic | 7.81 | 15.6 (≈ 49.4 µM) | 4.76 | 0.74 | 15.6 (≈ 49.4 µM) | 7.81 | < 5 | 7.81 | 31.2 (≈ 98.8 µM) | 0.74 | 0.48 | –
CC(C)c1ccc(O)cc1 | 500 (≈ 3670 µM) | > 1000 | 69.5 (≈ 510 µM) | 182 (≈ 1330 µM) | 153 (≈ 1130 µM) | > 1000 | – | – | – | – | – | – | – | – | – | – | – | – | –
C=CCc1ccc(O)c(OC)c1 [EUGENOL] | > 1000 | > 1000 | 92.7 (≈ 564 µM) | 237 (≈ 1440 µM) | 216 (≈ 1310 µM) | > 1000 | – | – | – | – | – | – | – | – | – | – | – | – | –
COc1ccccc1O [GUAIACOL] | > 1000 | > 1000 | 201 (≈ 1620 µM) | 179 (≈ 1440 µM) | 336 (≈ 2700 µM) | > 1000 | – | – | – | – | – | – | – | – | – | – | – | – | –
COc1cc(/C=C/C(=O)O)ccc1O [FERULATE] | > 1000 | > 1000 | 67.6 (≈ 348 µM) | 210 (≈ 1080 µM) | 617 (≈ 3180 µM) | > 1000 | – | – | – | – | – | – | – | – | – | – | – | – | –
COc1cc(C=O)ccc1O [VANILLIN] | > 1000 | > 1000 | 123 (≈ 811 µM) | 321 (≈ 2110 µM) | 483 (≈ 3170 µM) | > 1000 | – | – | – | 5.45 | – | – | – | < 5 | – | – | – | – | –
C/C=C/c1ccc(OCc2cn(Cc3ccccc3)nn2)c(OC)c1 | – | > 1000 | 154 (≈ 459 µM) | 481 (≈ 1430 µM) | 293 (≈ 873 µM) | > 1000 | Non-toxic | – | – | – | – | – | – | – | – | – | – | – | –
COc1cccc2c1C(=O)c1c(O)c3c(c(O)c1C2=O)C[C@@](O)(C(=O)CO)C[C@@H]3O[C@H]1C[C@H](N)[C@H](O)[C@H](C)O1 [DOXORUBICIN] | – | – | – | – | – | – | – | – | – | – | – | – | – | – | – | – | – | – | > 5
